Measurements taken from ChEMBL document CHEMBL1134494, “2-Amino-6-arylsulfonylbenzonitriles as non-nucleoside reverse transcriptase inhibitors of HIV-1” (J Med Chem, 2001).

Test system: Human immunodeficiency virus 1
Test: Antiviral activity against HIV-1 infected human MT-4 cells.
Format: functional, organism-based
Conditions: Human immunodeficiency virus 1, MT4
Procedure, shortened: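 HTLV-1-transformed MT4 cells were infected with HIV-1 strain 3B at 100× the amount giving a 50% drop in cell growth. They were cultured 5 days with a range of compound concentrations. IC50 is the concentration restoring 50% of infected-cell growth (cytopathic effect) relative to uninfected MT4 controls.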

Row | SMILES | IC50 [µM]
1 | N#Cc1c(N)cccc1S(=O)(=O)c1ccc(Br)cc1 | 20
2 | N#Cc1c(N)cccc1Sc1ccc(Cl)cc1 | > 32
3 | COc1ccc(S(=O)(=O)c2cccc(N)c2C#N)cc1 | 25
4 | N#Cc1ccccc1Sc1cccc(N)c1C#N | > 6.4
5 | N#Cc1c(N)cccc1S(=O)(=O)c1cccc(Br)c1 | 0.54
6 | COc1ccccc1Sc1cccc(N)c1C#N | 4.3
7 | N#Cc1c(N)cccc1S(=O)(=O)c1ccccc1 | 2
8 | N#Cc1c(N)cccc1Sc1cc(Cl)ccc1Cl | > 0.8
9 | CCCCOc1cc(C)cc(S(=O)(=O)c2cccc(N)c2C#N)c1 | 0.6
10 | N#Cc1c(N)cccc1S(=O)(=O)c1ccccc1Br | 5
11 | N#Cc1c(N)cccc1S(=O)(=O)c1cccc(C(F)(F)F)c1 | 3.5
12 | N#Cc1c(N)cccc1S(=O)(=O)c1cccc(Cl)c1 | 0.59
13 | Cc1cccc([S+]([O-])c2cccc(N)c2C#N)c1 (centres undefined) | 29.2
14 | N#Cc1c(N)cccc1Sc1cccc(N)c1 | 31.5
15 | N#Cc1c(N)cccc1Sc1cccc(Br)c1 | 5.1
16 | N#Cc1c(N)cccc1Sc1cccc(C(F)(F)F)c1 | 12.8
17 | N#Cc1c(N)cccc1[S+]([O-])c1cccc(C(F)(F)F)c1 (centres undefined) | 40
18 | Cc1ccc([S+]([O-])c2cccc(N)c2C#N)cc1 (centres undefined) | 49
19 | Cc1cccc(Sc2cccc(N)c2C#N)c1 | 6.1
20 | N#Cc1ccc(S(=O)(=O)c2cccc(N)c2C#N)cc1 | 80
21 | N#Cc1c(N)cccc1[S+]([O-])c1cc(Cl)ccc1Cl (centres undefined) | 9.85
22 | N#Cc1c(N)cccc1Sc1cccc(F)c1 | 9.8
23 | N#Cc1c(N)cccc1Sc1cccc(Cl)c1 | 7.4

Test system: MT4
Test: Cell culture cytotoxicity against MT-4 cells.
Format: functional, cell-based
Conditions: Homo sapiens
Procedure, shortened: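 MT4 cells were exposed to compound in parallel with the 5-day HIV-1 strain 3B cytopathic-effect assay. Compound-induced cytotoxicity is reported as the cell culture cytotoxicity IC50 (CCIC50).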

Row | SMILES | IC50 [µM]
24 | N#Cc1c(N)cccc1S(=O)(=O)c1ccc(Br)cc1 | > 200
25 | N#Cc1c(N)cccc1Sc1ccc(Cl)cc1 | 113
26 | COc1ccc(S(=O)(=O)c2cccc(N)c2C#N)cc1 | > 200
27 | N#Cc1ccccc1Sc1cccc(N)c1C#N | 42
28 | N#Cc1c(N)cccc1S(=O)(=O)c1cccc(Br)c1 | > 200
29 | COc1ccccc1Sc1cccc(N)c1C#N | > 200
30 | N#Cc1c(N)cccc1S(=O)(=O)c1ccccc1 | > 5
31 | N#Cc1c(N)cccc1Sc1cc(Cl)ccc1Cl | 4.3
32 | CCCCOc1cc(C)cc(S(=O)(=O)c2cccc(N)c2C#N)c1 | > 2
33 | N#Cc1c(N)cccc1S(=O)(=O)c1ccccc1Br | 40
34 | N#Cc1c(N)cccc1S(=O)(=O)c1cccc(C(F)(F)F)c1 | 197
35 | N#Cc1c(N)cccc1S(=O)(=O)c1cccc(Cl)c1 | > 200
36 | Cc1cccc([S+]([O-])c2cccc(N)c2C#N)c1 (centres undefined) | > 200
37 | N#Cc1c(N)cccc1Sc1cccc(N)c1 | 168
38 | N#Cc1c(N)cccc1Sc1cccc(Br)c1 | 53
39 | N#Cc1c(N)cccc1Sc1cccc(C(F)(F)F)c1 | 34
40 | N#Cc1c(N)cccc1[S+]([O-])c1cccc(C(F)(F)F)c1 (centres undefined) | 125
41 | Cc1ccc([S+]([O-])c2cccc(N)c2C#N)cc1 (centres undefined) | > 200
42 | Cc1cccc(Sc2cccc(N)c2C#N)c1 | 79
43 | N#Cc1ccc(S(=O)(=O)c2cccc(N)c2C#N)cc1 | > 200
44 | N#Cc1c(N)cccc1[S+]([O-])c1cc(Cl)ccc1Cl (centres undefined) | > 200
45 | N#Cc1c(N)cccc1Sc1cccc(F)c1 | 162
46 | N#Cc1c(N)cccc1Sc1cccc(Cl)c1 | 53

Target: Human immunodeficiency virus type 1 reverse transcriptase (Human immunodeficiency virus 1, UniProt Q72547)
Test: Inhibitory activity against HIV-1 reverse transcriptase
Conditions: not given
Procedure, shortened: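 Recombinant HIV RT at 1 nM was combined with 40 nM Eu-chelate-labeled biotinylated DNA primer/RNA template and 100 nM Cy5-dUTP. Reactions were started with enzyme.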

Row | SMILES | IC50 [µM]
47 | N#Cc1c(N)cccc1S(=O)(=O)c1ccc(Br)cc1 | > 14
48 | N#Cc1c(N)cccc1Sc1ccc(Cl)cc1 | 12
49 | COc1ccc(S(=O)(=O)c2cccc(N)c2C#N)cc1 | 13
50 | N#Cc1ccccc1Sc1cccc(N)c1C#N | 9.1
51 | N#Cc1c(N)cccc1S(=O)(=O)c1cccc(Br)c1 | 0.2
52 | COc1ccccc1Sc1cccc(N)c1C#N | 2.7
53 | N#Cc1c(N)cccc1S(=O)(=O)c1ccccc1 | 6.9
54 | N#Cc1c(N)cccc1Sc1cc(Cl)ccc1Cl | 3.5
55 | CCCCOc1cc(C)cc(S(=O)(=O)c2cccc(N)c2C#N)c1 | 0.4
56 | N#Cc1c(N)cccc1S(=O)(=O)c1ccccc1Br | 12
57 | N#Cc1c(N)cccc1S(=O)(=O)c1cccc(C(F)(F)F)c1 | 5.3
58 | N#Cc1c(N)cccc1S(=O)(=O)c1cccc(Cl)c1 | 0.4
59 | Cc1cccc([S+]([O-])c2cccc(N)c2C#N)c1 (centres undefined) | 10
60 | N#Cc1c(N)cccc1Sc1cccc(N)c1 | > 23
61 | N#Cc1c(N)cccc1Sc1cccc(Br)c1 | 15
62 | N#Cc1c(N)cccc1Sc1cccc(C(F)(F)F)c1 | 7.1
63 | N#Cc1c(N)cccc1[S+]([O-])c1cccc(C(F)(F)F)c1 (centres undefined) | > 22
64 | Cc1ccc([S+]([O-])c2cccc(N)c2C#N)cc1 (centres undefined) | > 21
65 | Cc1cccc(Sc2cccc(N)c2C#N)c1 | 0.96
66 | N#Cc1ccc(S(=O)(=O)c2cccc(N)c2C#N)cc1 | > 18
67 | N#Cc1c(N)cccc1[S+]([O-])c1cc(Cl)ccc1Cl (centres undefined) | 6.2
68 | N#Cc1c(N)cccc1Sc1cccc(F)c1 | 12
69 | N#Cc1c(N)cccc1Sc1cccc(Cl)c1 | 16
